From publication PMC9065027 (RSC Advances, 2019)

Experiments:
[1] = test system: LdNH; assay: NMR Saturation Transfer Difference; type: binding, Leishmania donovani; details: 100 μM LdNH, 2 mM compound, 2 s saturation time
How it was run: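 STD spectra acquired in alternating scans, on-resonance at −1 ppm and off-resonance at 20 ppm. DPFGSE water suppression, 2 s saturation time, 1024 scans.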

[2] = test system: amastigote parasite Leishmania amazonensis; details: cited from earlier work
[3] = test system: HSV-1; details: cited from earlier work
[4] = test system: HSV-2; details: cited from earlier work

| Compound | STD signals in presence of LdNH [1] | leishmanicidal activity IC50 [2] [µg/mL] | IC50 ([2]; read-out: leishmanicidal activity IC50, value in brackets) [µM] | anti-viral activity EC50 [3] [µg/mL] | anti-viral activity EC50 [4] [µg/mL] |
| --- | --- | --- | --- | --- | --- |
| C[C@@H]1O[C@@H](Oc2c(-c3ccc(O)cc3)oc3cc(O)cc(O)c3c2=O)[C@H](O)[C@H](O)[C@H]1O [compound 1, kaempferol 3-O-α-L-rhamnopyranoside] | only weak resonances | 70 | 162 | – | – |
| C[C@@H]1O[C@@H](Oc2c(-c3ccc(O)cc3)oc3cc(O)cc(O)c3c2=O)[C@H](O[C@@H]2OC[C@@H](O)[C@H](O)[C@H]2O)[C@H](O)[C@H]1O [compound 2, kaempferol 3-O-β-D-xylopyranosyl-(1→2)-α-L-rhamnopyranoside] | much more intense | – | – | 7.4 | 9.0 |
